Laboratory results reported in ChEMBL document CHEMBL1147245, “Chemistry of renieramycins. Part 3.(1) isolation and structure of stabilized renieramycin type derivatives possessing antitumor activity from Thai sponge Xestospongia species, pretreated with potassium cyanide” (J Nat Prod, 2003).

Key:
Format in all cases: functional, cell-based
[1] = tested on: DLD-1; assay: Cytotoxicity against human DLD1 cells after 4 days; conditions: DLD-1, 96 h
[2] = tested on: NCI-H460; assay: Cytotoxicity against human NCI-H460 cells after 4 days; conditions: NCI-H460, 96 h
[3] = tested on: QG-56; assay: Cytotoxicity against human QG56 cells after 4 days; conditions: QG-56, 96 h
[4] = tested on: HCT-116; assay: Cytotoxicity against human HCT116 cells after 4 days; conditions: HCT-116, 96 h
Procedure, shortened: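 HCT116 cells seeded as single-cell suspension at 2×10^3 cells/well onto serially diluted compounds, cultured 4 days; growth read with a cell counting kit. IC50 taken as concentration giving 50% growth inhibition relative to untreated control.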

SMILES | IC50 [1] | IC50 [2] | IC50 [3] | IC50 [4]
COc1cc2c(cc1O)CCN[C@]21CS[C@@H]2c3c(OC(C)=O)c(C)c4c(c3[C@H](COC1=O)N1[C@@H]2[C@H]2c3c(cc(C)c(OC)c3O)C[C@@H]([C@@H]1C#N)N2C)OCO4 [ECTEINASCIDIN 770] | 2.4 nM | 0.64 nM | 3.9 nM | 1.2 nM
C/C=C(/C)C(=O)OC[C@H]1C2=C(C[C@H]3[C@H]4C5=C(C[C@@H]([C@H](C#N)N13)N4C)C(=O)C(C)=C(OC)C5=O)C(=O)C(C)=C(OC)C2=O [RENIERAMYCIN M] | 9.6 nM | 5.9 nM | 19 nM | 7.9 nM
C/C=C(/C)C(=O)OC[C@H]1C2=C(C[C@H]3[C@H]4c5c(O)c(OC)c(C)c(O)c5[C@H](O)[C@@H]([C@H](C#N)N13)N4C)C(=O)C(C)=C(OC)C2=O [RENIERAMYCIN N] | 5.7 nM | 6.7 nM | 11 nM | 5.6 nM
C/C=C(/C)C(=O)OC[C@H]1C2=C(C[C@H]3[C@H]4C5=C(C(=O)C(C)=C(OC)C5=O)[C@H](O)[C@@H]([C@H](C#N)N13)N4C)C(=O)C(C)=C(OC)C2=O [RENIERAMYCIN O] | – | – | 40 nM | 28 nM
COC1=C(C)C(=O)C2=C(C1=O)[C@@H]1[C@@H]3CC4=C(C(=O)C(OC)=C(C)C4=O)[C@H](CNC(=O)C(C)=O)N3[C@@H](C#N)[C@H](C2)N1C [SAFRAMYCIN A] | 0.6 nM | 2.1 nM | 5.5 nM | 0.4 nM
